In ChEMBL document CHEMBL1146490, “New diterpenoids from Viburnum awabuki” (2004):
Values after ≈ are worked out from the molar mass of the structure shown.

Tests used:
Type in all cases: functional
Settings in all cases: read-out: ED50 (the source's name)
A549 = experiment: Cytotoxicity against human A549 cells
How it was run: (§1)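 Standard cytotoxicity procedure from earlier work. A549 is a human lung adenocarcinoma line and HT-29 a human colon adenocarcinoma line, both grown as cell cultures. Potency is given as ED50 in µg/mL.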

HT-29 = experiment: Cytotoxicity against human HT-29 cells; how it was run: as §1
P388 = experiment: Cytotoxicity against mouse P388 cells
How it was run: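 P-388 is a mouse lymphocytic leukemia line, supplied by J. M. Pezzuto (Purdue University), grown in culture and tested by the same previously described cytotoxicity procedure.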

CC(C)=CC(=O)O[C@@H]1/C=C/[C@@](C)(C/C=C/C(C)(C)O)C/C=C(/CO)CC[C@@H]2O[C@]21C [VIBSANIN P]
EC50 (A549): 4.62 µg/mL (≈ 11 µM) | EC50 (HT-29): 9.97 µg/mL (≈ 23.8 µM) | EC50 (P388): 2.25 µg/mL (≈ 5.38 µM)

COC(C)(C)/C=C/C[C@]1(C)/C=C/[C@@H](OC(=O)C=C(C)C)[C@]2(C)O[C@H]2CC/C(CO)=C\C1 [VIBSANIN Q]
EC50 (P388): < 10 µg/mL

C=C(C)/C=C/C[C@]1(C)/C=C/[C@@H](OC(=O)C=C(C)C)[C@]2(C)O[C@H]2CC/C(CO)=C\C1 [VIBSANIN R]
EC50 (P388): < 10 µg/mL

C=C(C)C(O)CC[C@]1(C)/C=C/[C@@H](OC(=O)C=C(C)C)[C@]2(C)O[C@H]2CC/C(CO)=C\C1 (some centres not stated) [VIBSANIN S]
EC50 (P388): < 10 µg/mL

CC(C)=CC(=O)O[C@@H]1/C=C/[C@@](C)(C/C=C/C(C)(C)O)C/C=C(/C=O)CC[C@@H]2O[C@]21C [VIBSANIN T]
EC50 (P388): < 10 µg/mL

CC(C)=CC(=O)O[C@@H]1/C=C/[C@@](C)(CCC(O)C(C)(C)O)C/C=C(/CO)C(=O)/C=C/[C@@]1(C)O (some centres not stated) [VIBSANIN U]
EC50 (P388): < 10 µg/mL

C=C(C)C(O)CC[C@]1(C)/C=C/C[C@]2(C)O[C@H]2CC/C(C=O)=C\C1 (some centres not stated) [VIBSANIN V]
EC50 (P388): < 10 µg/mL

CC(=O)C[C@@H]1C(=O)C(CO)=CC[C@](C)(CCC(O)C(C)(C)O)[C@H]1/C=C/OC(=O)C=C(C)C (some centres not stated) [VIBSANIN W]
EC50 (A549): 5.6 µg/mL (≈ 12.4 µM) | EC50 (HT-29): 8.15 µg/mL (≈ 18.1 µM) | EC50 (P388): 2.18 µg/mL (≈ 4.84 µM)
